# Assay results: ChEMBL document CHEMBL4732181, “Pyrazolo[3,4-d]pyrimidine-based dual EGFR T790M/HER2 inhibitors: Design, synthesis, structure-activity relationship and biological activity as potential antitumor and anticonvulsant agents” (Eur J Med Chem, 2021)
# Calls of active or inactive are those of the source. The calls are words filed in the database; no cut-off is given here.
# Columns and labels:
# [1] = tested on: MCF7; assay: Induction of apoptosis in human MCF7 cells assessed as increase in caspace-3 protein expression at IC50 concentration after 24 hrs by ELISA; format: functional
# Procedure, shortened: (§1)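 Cells treated at IC50 for 24 h and lysed in cell extraction buffer. Lysate diluted in standard diluent buffer and human caspase-3, -7, -9, Bax and Bcl-2 quantified by immunoassay kit (pg/mL). Fold change calculated against untreated control cells.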
# [2] = tested on: Mus musculus; assay: Anticonvulsant activity against mouse model of LiCa/pilocarpine-induced status epilepticus assessed as amplitude at 20 mg/kg, po for 10 days by EEG method relative to control; format: functional; details: time 10 day
# Procedure, shortened: (§2)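 Male mice (20-30 g), five per group, dosed orally once daily for 10 days. Status epilepticus was then induced with LiCa (3 mEq/kg i.p.), atropine sulfate (1 mg/kg i.p.) 30 min before pilocarpine, and pilocarpine HCl (300 mg/kg i.p.) 2 h after LiCa. Normal controls received oral distilled water. Comparators were untreated SE, phenytoin and lamotrigine. One-way ANOVA with Tukey post-hoc; mean ± SD.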
# [3] = tested on: MCF7; assay: Induction of apoptosis in human MCF7 cells assessed as increase in early apoptotic cells at IC50 concentration after 24 hrs by annexin-V-FITC/PI staining based flow cytometric analysis; format: functional
# [4] = tested on: MCF7; assay: Induction of cell cycle arrest in human MCF7 cells assessed as cell accumulation at S phase at IC50 concentration after 24 hrs by propidium iodide staining based flow cytometric analysis (reference value: 42.34%); format: functional
# [5] = tested on: MCF7; assay: Induction of apoptosis in human MCF7 cells assessed as increase in Bax/Bcl-2 ratio at IC50 concentration after 24 hrs by ELISA; format: functional, cell-based; procedure, shortened: as §1
# [6] = tested on: MCF7; assay: Induction of apoptosis in human MCF7 cells assessed as increase in caspace-7 protein expression at IC50 concentration after 24 hrs by ELISA; format: functional; procedure, shortened: as §1
# [7] = tested on: Mus musculus; assay: Anticonvulsant activity against mouse model of LiCa/pilocarpine-induced status epilepticus assessed as delta at 20 mg/kg, po for 10 days by EEG method relative to control; format: functional; details: time 10 day; procedure, shortened: as §2
# [8] = tested on: MCF7; assay: Induction of cell cycle arrest in human MCF7 cells assessed as cell accumulation at pre-G1 phase at IC50 concentration after 24 hrs by propidium iodide staining based flow cytometric analysis (reference value: 1.49%); format: functional
# [9] = tested on: Mus musculus; assay: Anticonvulsant activity against mouse model of LiCa/pilocarpine-induced status epilepticus assessed as mean power frequency at 20 mg/kg, po for 10 days by EEG method relative to control; format: functional; details: time 10 day; procedure, shortened: as §2
# [10] = target: Epidermal growth factor receptor (Homo sapiens, UniProt P00533, T790M); assay: Inhibition of EGFR T790M mutant (unknown origin)
# [11] = tested on: MCF7; assay: Induction of apoptosis in human MCF7 cells assessed as increase in caspace-9 protein expression at IC50 concentration after 24 hrs by ELISA; format: functional; procedure, shortened: as §1
# [12] = target: T1, Receptor tyrosine-protein kinase erbB-2 (Homo sapiens, UniProt P04626); assay: Inhibition of HER2 (unknown origin)
# Procedure, shortened: (§3)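 Cell-free immunoassay kit measuring EGFR T790M/HER2 kinase inhibition. Percent inhibition screened at 10 µM. IC50 obtained from four concentrations (0.01-10 µM) by fitting E(%) = Emax/(1+[I]/ID50) to a dose-response curve. Mean of two independent replicates.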
# [13] = tested on: MCF7; assay: Induction of cell cycle arrest in human MCF7 cells assessed as cell accumulation at G1 phase at IC50 concentration after 24 hrs by propidium iodide staining based flow cytometric analysis (reference value: 53.77%); format: functional
# [14] = tested on: Mus musculus; assay: Anticonvulsant activity against mouse model of LiCa/pilocarpine-induced status epilepticus assessed as total power at 20 mg/kg, po for 10 days by EEG method relative to control; format: functional; details: time 10 day; procedure, shortened: as §2
# [15] = target: T1, Receptor tyrosine-protein kinase erbB-2; assay: Inhibition of HER2 (unknown origin) at 10 uM relative to control; procedure, shortened: as §3
# [16] = tested on: Mus musculus; assay: Anticonvulsant activity against mouse model of LiCa/pilocarpine-induced status epilepticus assessed as power pV2 at 20 mg/kg, po for 10 days by EEG method relative to control; format: functional; details: time 10 day; procedure, shortened: as §2
# [17] = tested on: Mus musculus; assay: Anticonvulsant activity against mouse model of LiCa/pilocarpine-induced status epilepticus assessed as theta at 20 mg/kg, po for 10 days by EEG method relative to control; format: functional; details: time 10 day; procedure, shortened: as §2
# [18] = tested on: Mus musculus; assay: Anticonvulsant activity against mouse model of LiCa/pilocarpine-induced status epilepticus assessed as MDA level in brain at 20 mg/kg, po for 10 days by calorimetric method relative to control; format: functional; details: time 10 day; procedure, shortened: as §2
# [19] = tested on: Mus musculus; assay: Anticonvulsant activity against mouse model of LiCa/pilocarpine-induced status epilepticus assessed as total power density at 20 mg/kg, po for 10 days by EEG method relative to control; format: functional; details: time 10 day; procedure, shortened: as §2
# [20] = tested on: Mus musculus; assay: Anticonvulsant activity against mouse model of LiCa/pilocarpine-induced status epilepticus assessed as Glutamate level in brain at 20 mg/kg, po for 10 days by ELISA relative to control; format: functional; details: time 10 day; procedure, shortened: as §2
# [21] = tested on: MCF7; assay: Induction of cell cycle arrest in human MCF7 cells assessed as cell accumulation at G2/M phase at IC50 concentration after 24 hrs by propidium iodide staining based flow cytometric analysis (reference value: 3.89%); format: functional
# [22] = tested on: WI-38; assay: Cytotoxicity against human WI-38 cells assessed as reduction in cell viability after 48 hrs by MTT assay; format: cell-based; details: WI-38, 48 h
# Procedure, shortened: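 Cells from ATCC grown in DMEM with 10% FBS, insulin and 1% penicillin-streptomycin. Plated at 1.2-1.8 × 10,000 cells/well for 24 h, then exposed to compounds in DMSO vehicle for 48 h. MTT 0.5 mg/ml added for 2 h; absorbance read at 570 nm. Experiments run in triplicate.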
# [23] = tested on: Mus musculus; assay: Anticonvulsant activity against mouse model of LiCa/pilocarpine-induced status epilepticus assessed as GABA level in brain at 20 mg/kg, po for 10 days by ELISA relative to control; format: functional; details: time 10 day; procedure, shortened: as §2
# [24] = tested on: MCF7; assay: Induction of apoptosis in human MCF7 cells assessed as late apoptotic cells at IC50 concentration after 24 hrs by annexin-V-FITC/PI staining based flow cytometric analysis (reference value: 0.47%)
# [25] = tested on: MCF7; assay: Induction of apoptosis in human MCF7 cells assessed as increase in Bax protein expression at IC50 concentration after 24 hrs by ELISA; format: functional; procedure, shortened: as §1
# [26] = tested on: Mus musculus; assay: Anticonvulsant activity against mouse model of LiCa/pilocarpine-induced status epilepticus assessed as amplitude density at 20 mg/kg, po for 10 days by EEG method relative to control; format: functional; details: time 10 day; procedure, shortened: as §2
# [27] = tested on: Mus musculus; assay: Anticonvulsant activity against mouse model of LiCa/pilocarpine-induced status epilepticus assessed as alpha at 20 mg/kg, po for 10 days by EEG method relative to control; format: functional; details: time 10 day; procedure, shortened: as §2
# [28] = tested on: Mus musculus; assay: Anticonvulsant activity against mouse model of LiCa/pilocarpine-induced status epilepticus assessed as spectral edge frequency at 20 mg/kg, po for 10 days by EEG method relative to control; format: functional; details: time 10 day; procedure, shortened: as §2
# [29] = tested on: MCF7; assay: Induction of apoptosis in human MCF7 cells assessed as increase in late apoptotic cells at IC50 concentration after 24 hrs by annexin-V-FITC/PI staining based flow cytometric analysis; format: functional
# [30] = tested on: Mus musculus; assay: Anticonvulsant activity against mouse model of LiCa/pilocarpine-induced status epilepticus assessed as GSH level in brain at 20 mg/kg, po for 10 days by calorimetric method relative to control; format: functional; details: time 10 day; procedure, shortened: as §2
# [31] = tested on: MCF7; assay: Induction of cell cycle arrest in human MCF7 cells assessed as cell increase in accumulation at G2/M phase at IC50 concentration after 24 hrs by propidium iodide staining based flow cytometric analysis; format: functional
# [32] = tested on: MCF7; assay: Induction of apoptosis in human MCF7 cells assessed as decrease in Bcl-2 protein expression at IC50 concentration after 24 hrs by ELISA; format: functional; procedure, shortened: as §1
# [33] = tested on: MCF7; assay: Induction of apoptosis in human MCF7 cells assessed as early apoptotic cells at IC50 concentration after 24 hrs by annexin-V-FITC/PI staining based flow cytometric analysis (reference value: 0.84%)
# T1 sequence (P04626 whole entry): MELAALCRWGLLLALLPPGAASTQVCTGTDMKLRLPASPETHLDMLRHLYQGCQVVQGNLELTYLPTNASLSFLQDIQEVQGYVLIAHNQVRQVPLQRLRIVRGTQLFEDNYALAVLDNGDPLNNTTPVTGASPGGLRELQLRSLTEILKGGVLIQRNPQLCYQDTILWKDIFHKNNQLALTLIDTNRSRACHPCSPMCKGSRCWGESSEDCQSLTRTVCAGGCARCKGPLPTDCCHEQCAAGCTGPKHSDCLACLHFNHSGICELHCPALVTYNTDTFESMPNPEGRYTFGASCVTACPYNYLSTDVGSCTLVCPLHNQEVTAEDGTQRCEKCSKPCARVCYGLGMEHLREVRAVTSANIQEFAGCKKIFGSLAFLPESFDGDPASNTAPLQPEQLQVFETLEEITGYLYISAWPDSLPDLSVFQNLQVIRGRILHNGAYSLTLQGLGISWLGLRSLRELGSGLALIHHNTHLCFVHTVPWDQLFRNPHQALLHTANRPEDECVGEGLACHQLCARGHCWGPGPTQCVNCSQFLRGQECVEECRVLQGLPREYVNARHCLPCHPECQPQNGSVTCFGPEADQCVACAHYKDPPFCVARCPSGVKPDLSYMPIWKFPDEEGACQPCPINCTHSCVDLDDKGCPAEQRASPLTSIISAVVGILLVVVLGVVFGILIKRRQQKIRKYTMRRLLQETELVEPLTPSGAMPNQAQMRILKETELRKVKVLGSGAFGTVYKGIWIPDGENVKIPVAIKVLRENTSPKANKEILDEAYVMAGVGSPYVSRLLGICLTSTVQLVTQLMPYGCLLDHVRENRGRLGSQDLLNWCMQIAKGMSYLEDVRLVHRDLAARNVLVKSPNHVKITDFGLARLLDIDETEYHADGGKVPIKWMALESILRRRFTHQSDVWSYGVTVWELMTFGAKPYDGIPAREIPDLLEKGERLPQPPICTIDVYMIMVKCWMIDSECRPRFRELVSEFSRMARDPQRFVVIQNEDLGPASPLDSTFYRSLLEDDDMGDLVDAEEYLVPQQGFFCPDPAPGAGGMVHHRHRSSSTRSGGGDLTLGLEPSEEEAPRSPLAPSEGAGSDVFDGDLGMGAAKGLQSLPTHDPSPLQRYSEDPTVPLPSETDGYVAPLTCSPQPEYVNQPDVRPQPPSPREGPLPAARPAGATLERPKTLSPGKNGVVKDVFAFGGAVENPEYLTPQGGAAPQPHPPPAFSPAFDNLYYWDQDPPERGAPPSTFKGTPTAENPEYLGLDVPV
# Epidermal growth factor receptor, sequence (P00533 25-1210 T790M limits assumed): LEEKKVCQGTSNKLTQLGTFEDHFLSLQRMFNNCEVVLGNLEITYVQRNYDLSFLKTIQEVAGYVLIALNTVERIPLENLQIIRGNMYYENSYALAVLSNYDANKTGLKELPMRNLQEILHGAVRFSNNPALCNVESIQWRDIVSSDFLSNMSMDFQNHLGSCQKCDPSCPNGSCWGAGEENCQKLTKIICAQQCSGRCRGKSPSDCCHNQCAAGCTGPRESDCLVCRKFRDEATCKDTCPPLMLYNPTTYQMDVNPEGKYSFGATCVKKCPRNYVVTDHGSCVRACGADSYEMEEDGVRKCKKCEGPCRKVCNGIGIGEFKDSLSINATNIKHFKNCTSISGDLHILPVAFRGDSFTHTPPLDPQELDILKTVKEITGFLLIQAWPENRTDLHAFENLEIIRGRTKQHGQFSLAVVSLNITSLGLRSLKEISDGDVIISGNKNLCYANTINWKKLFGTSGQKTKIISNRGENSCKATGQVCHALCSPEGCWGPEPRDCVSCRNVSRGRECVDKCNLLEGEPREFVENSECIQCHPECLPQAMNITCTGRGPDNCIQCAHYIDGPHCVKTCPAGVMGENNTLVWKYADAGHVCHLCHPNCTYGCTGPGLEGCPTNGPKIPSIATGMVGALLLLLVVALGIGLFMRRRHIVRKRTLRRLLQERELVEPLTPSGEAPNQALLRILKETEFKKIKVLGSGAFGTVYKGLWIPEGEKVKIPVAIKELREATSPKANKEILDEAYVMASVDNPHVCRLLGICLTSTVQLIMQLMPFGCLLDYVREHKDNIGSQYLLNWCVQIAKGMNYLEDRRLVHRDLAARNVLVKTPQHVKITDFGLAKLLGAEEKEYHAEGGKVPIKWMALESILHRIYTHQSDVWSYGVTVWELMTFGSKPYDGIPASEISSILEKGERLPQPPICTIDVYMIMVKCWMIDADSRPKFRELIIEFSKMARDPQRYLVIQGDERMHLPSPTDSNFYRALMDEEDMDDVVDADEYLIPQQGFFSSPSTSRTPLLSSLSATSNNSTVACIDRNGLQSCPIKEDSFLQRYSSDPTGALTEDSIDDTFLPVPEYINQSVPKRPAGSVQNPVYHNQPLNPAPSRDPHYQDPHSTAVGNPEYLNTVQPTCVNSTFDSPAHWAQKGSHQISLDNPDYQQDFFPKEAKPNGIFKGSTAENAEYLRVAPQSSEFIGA
smiles,measurement,setting,value
COc1ccc(/C=C2/N=C(c3ccc(Cl)cc3)N(C(=O)Cc3nc4c(c(C)nn4-c4ccccc4)c(=O)[nH]3)NC2=O)cc1,fold change (FC),[1],12
same,Activity,[2],47.56%
same,fold change (FC),[3],5.6
same,Activity,[4],28.34%
same,Activity,[5],Active
same,fold change (FC),[6],7.9
same,Activity,[7],258.15%
same,Activity,[8],22.12%
same,Activity,[9],-28.59%
same,IC50,[10],227 nM
same,fold change (FC),[11],22.9
same,IC50,[12],866 nM
same,Activity,[13],25.09%
same,Activity,[14],13.12%
same,inhibition,[15],86.7%
same,Activity,[16],132.38%
same,Activity,[17],55.17%
same,Activity,[18],-50%
same,Activity,[19],174.78%
same,Activity,[20],-36.07%
same,Activity,[21],46.57%
same,IC50,[22],54.9 nM
same,Activity,[23],71.54%
same,Activity,[24],13.9%
same,fold change (FC),[25],5.6
same,Activity,[26],67.48%
same,Activity,[27],28.04%
same,Activity,[28],-20.21%
same,fold change (FC),[29],29.5
same,Activity,[30],179.51%
same,fold change (FC),[31],11.97
same,fold change (FC),[32],3.4
same,Activity,[33],4.98%
